Measured values from ChEMBL document CHEMBL1649277, “Inhibition of herpesvirus replication by 5-substituted 4'-thiopyrimidine nucleosides” (Antimicrob Agents Chemother, 2009).
pEC50: −log10 of the molar value. Active and inactive are the calls of the source. The rule behind the calls is not given here.

How the values were obtained:
Human alphaherpesvirus 1 [1] = test: Antiviral activity against HSV1 DM2.1 harboring frameshift mutation in TK infected in HFF after 3 days by plaque reduction assay; type: functional, organism-based; settings: Human alphaherpesvirus 1, DM2.1, 72 h
How it was run: (§1)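 Confluent HFF monolayers (passage <10) were infected in triplicate wells at 20–30 plaques per well, with 1 h adsorption and rocking every 15 min. Six serial dilutions (top 100 μM) were made in MEM with 2% FBS and pooled human immunoglobulin. Cells were incubated 3 days and stained with crystal violet. Plaques were counted, and EC50 was interpolated from plaque reduction.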

Human alphaherpesvirus 2 [2] = test: Antiviral activity against HSV2 infected in BALB/c mouse assessed mean time to virus-induced death at 30 mg/kg, po BID administered 24 hrs post infection; type: functional
Human alphaherpesvirus 2 [3] = test: Antiviral activity against 4'-thioIDU-resistant HSV2 infected in HFF after 3 days by plaque reduction assay; type: functional, organism-based; settings: Human alphaherpesvirus 2, 72 h; how it was run: as §1
Human alphaherpesvirus 2 [4] = test: Antiviral activity against HSV2 infected in BALB/c mouse assessed mean time to virus-induced death at […], po BID administered 72 hrs post infection; type: functional
[5] = Cytotoxicity against human Akata cells after 3 days by MTS assay; type: cell-based
How it was run: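 Akata cells were plated as for the EBV assay but not induced with anti-IgG. Viability was read at the same time as the antiviral endpoint: MTS was added, plates incubated 4 h at 37°C, and formazan absorbance read at 490 nm. Medium-only control wells were included. CC50 was the concentration reducing viable cells by 50%.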

Human alphaherpesvirus 2 [6] = test: Antiviral activity against HSV2 infected in BALB/c mouse assessed mean time to virus-induced death at 10 mg/kg, po BID administered 48 hrs post infection; type: functional
Human alphaherpesvirus 2 [7] = test: Antiviral activity against HSV2 AG-3 harboring TK Q105P mutant gene infected in HFF after 3 days by plaque reduction assay; type: functional, organism-based; settings: Human alphaherpesvirus 2, AG-3, 72 h; how it was run: as §1
Human alphaherpesvirus 2 [8] = test: Antiviral activity against HSV2 infected in BALB/c mouse assessed as virus-induced mortality rate at 10 mg/kg, po BID administered 72 hrs post infection; type: functional
[9] = Selectivity index, ratio of CC50 for HFF to EC50 for human cytomegalovirus AD169 infected in HFF
Human alphaherpesvirus 2 [10] = test: Antiviral activity against HSV2 infected in BALB/c mouse assessed mean time to virus-induced death at […], po BID administered 24 hrs post infection; type: functional
Human alphaherpesvirus 3 = test: Antiviral activity against VZV Ellan infected in HFF after 8 to 10 days by plaque reduction assay; type: functional, organism-based; settings: Human alphaherpesvirus 3, Ellan
How it was run: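 Plaque reduction on confluent HFF monolayers in triplicate wells: 1 h adsorption, then six serial compound dilutions (top 100 μM) in MEM with 2% FBS, no immunoglobulin. Incubation was 8 days for HCMV and 10 days for VZV. Plaques were stained with 0.017% neutral red in PBS and counted microscopically. EC50 was interpolated at 50% plaque reduction.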

Human betaherpesvirus 5 [11] = test: Antiviral activity against human cytomegalovirus PFAB300 harboring UL54 L724V mutant gene infected in HFF after 8 to 10 days by plaque reduction assay; type: functional, organism-based; settings: Human betaherpesvirus 5, PFAB300
How it was run: (§2)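 Plaque reduction in confluent HFF with six serial dilutions (top 100 μM) and no immunoglobulin added. Virus was adsorbed 1 h on triplicate wells. Cells were incubated 8 days, stained with 0.017% neutral red in PBS, and plaques counted. EC50 is the concentration reducing plaque number by 50%.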

[12] = Cytotoxicity against human BCBL1 cells after 3 days by MTS assay; type: cell-based
Human alphaherpesvirus 2 [13] = test: Antiviral activity against HSV2 11680 harboring TK R223H mutant gene infected in HFF after 3 days by plaque reduction assay; type: functional, organism-based; settings: Human alphaherpesvirus 2, 11680, 72 h; how it was run: as §1
Human alphaherpesvirus 2 [14] = test: Antiviral activity against HSV2 infected in BALB/c mouse assessed as virus-induced mortality rate at […], po BID administered 48 hrs post infection; type: functional
Human alphaherpesvirus 2 [15] = test: Antiviral activity against HSV2 infected in BALB/c mouse assessed as virus-induced mortality rate at 30 mg/kg, po BID administered 48 hrs post infection; type: functional
Human alphaherpesvirus 1 [16] = test: Antiviral activity against HSV1 PAA5 harboring polymerase R842S mutant gene infected in HFF after 3 days by plaque reduction assay; type: functional, organism-based; settings: Human alphaherpesvirus 1, PAA5, 72 h; how it was run: as §1
Human alphaherpesvirus 2 [17] = test: Antiviral activity against HSV2 infected in BALB/c mouse assessed as virus-induced mortality rate at 10 mg/kg, po BID administered 48 hrs post infection; type: functional
Human alphaherpesvirus 2 [18] = test: Antiviral activity against HSV2 13077 harboring TK R223H mutant gene infected in HFF after 3 days by plaque reduction assay; type: functional, organism-based; settings: Human alphaherpesvirus 2, 13077, 72 h; how it was run: as §1
Human alphaherpesvirus 1 [19] = test: Antiviral activity against HSV1 SC16-S1 harboring TK A265T/C336Y mutant gene infected in HFF after 3 days by plaque reduction assay; type: functional, organism-based; settings: Human alphaherpesvirus 1, SC16-S1, 72 h; how it was run: as §1
Human alphaherpesvirus 2 [20] = test: Antiviral activity against HSV2 infected in BALB/c mouse assessed mean time to virus-induced death at […], po BID administered 48 hrs post infection; type: functional
[21] = Cytotoxicity against HFF after 3 days by MTS assay; type: cell-based; settings: human, HFF cells
Human betaherpesvirus 5 [22] = test: Antiviral activity against human cytomegalovirus 1117 harboring UL54 K513N mutant gene infected in HFF after 8 to 10 days by plaque reduction assay; type: functional, organism-based; settings: Human betaherpesvirus 5, 1117; how it was run: as §2
Human alphaherpesvirus 2 [23] = test: Antiviral activity against 4'-thioIDU-resistant HSV2 infected in HFF assessed as inhibition of viral DNA synthesis-associated incorporation in DNA by immunofluorescence assay; type: functional, organism-based
How it was run: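 HFF on coverslips were infected with HSV-2 MS or the resistant isolate (MOI 0.2 PFU/cell) for 48 h. Cells were pulsed with BrdUrd or 10 μM test compound for 30 min before fixation. Incorporation was detected with a cross-reacting anti-BrdUrd monoclonal antibody, infected cells with anti-155-kDa nucleocapsid antibody, and nuclei with DAPI.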

Human alphaherpesvirus 2 [24] = test: Antiviral activity against HSV2 12247 harboring TK C337Y mutant gene infected in HFF after 3 days by plaque reduction assay; type: functional, organism-based; settings: Human alphaherpesvirus 2, 12247, 72 h; how it was run: as §1
Human alphaherpesvirus 1 [25] = test: Antiviral activity against HSV1 E377 infected in HFF after 3 days by plaque reduction assay; type: functional, organism-based; settings: Human alphaherpesvirus 1, E377, 72 h; how it was run: as §1
Human betaherpesvirus 5 [26] = test: Antiviral activity against human cytomegalovirus C8914-6 harboring UL97 I244V, L595F and UL54 L501F mutant gene infected in HFF after 8 to 10 days by plaque reduction assay; type: functional, organism-based; settings: Human betaherpesvirus 5, C8914-6; how it was run: as §2
[27] = Cytotoxicity against human HSB2 cells after 3 days by MTS assay; type: cell-based, CCRF-HSB-2
Human alphaherpesvirus 2 [28] = test: Antiviral activity against HSV2 infected in BALB/c mouse assessed mean time to virus-induced death at 30 mg/kg, po BID administered 48 hrs post infection; type: functional
[29] = Selectivity index, ratio of CC50 for human HSB2 cells to EC50 for Human herpesvirus 6 GS infected in human HSB2 cells; type: toxicity, cell-based; settings: read-out: Ratio CC50/EC50

With `O=c1[nH]c(=O)n([C@H]2C[C@H](O)[C@@H](CO)S2)cc1I` the pEC50 (Human alphaherpesvirus 1 [1]) was less than 3.35, the Time (Human alphaherpesvirus 2 [2]) was 12.1 days and the pEC50 (Human alphaherpesvirus 2 [3]) was 4.24. It also gave a Time (Human alphaherpesvirus 2 [4]) of 10 days, a CC50 at 72 h [5] of 0.68 µM and a Time (Human alphaherpesvirus 2 [6]) of 10.4 days. The pEC50 (Human alphaherpesvirus 2 [7]) was less than 3.35, the Activity (Human alphaherpesvirus 2 [8]) was 73% and the “Ratio CC50/EC50” value [9] was greater than 17. The Time (Human alphaherpesvirus 2 [10]) was 8.2 days, the pEC50 (Human alphaherpesvirus 3) was 5.70 and the pEC50 (Human betaherpesvirus 5 [11]) was 4.60. For the same compound, the CC50 at 72 h [12] was 14 µM, the pEC50 (Human alphaherpesvirus 2 [13]) was 3.61 and the Activity (Human alphaherpesvirus 2 [14]) was 93%. It also gave an Activity (Human alphaherpesvirus 2 [15]) of 100%, a pEC50 (Human alphaherpesvirus 1 [16]) of 4.55 and an Activity (Human alphaherpesvirus 2 [17]) of 73%. It also gave a pEC50 (Human alphaherpesvirus 2 [18]) of less than 3.46, a pEC50 (Human alphaherpesvirus 1 [19]) of less than 3.35 and a Time (Human alphaherpesvirus 2 [20]) of 9.4 days. The CC50 at 72 h [21] was greater than 70 µM, the pEC50 (Human betaherpesvirus 5 [22]) was 5.36 and the inhibition (Human alphaherpesvirus 2 [23]) was “inactive”. It also gave a pEC50 (Human alphaherpesvirus 2 [24]) of less than 3.35, a pEC50 (Human alphaherpesvirus 1 [25]) of 5.92 and a pEC50 (Human betaherpesvirus 5 [26]) of 4.37. It also gave a CC50 at 72 h [27] greater than 100 µM, a Time (Human alphaherpesvirus 2 [28]) of 12.8 days and a selectivity ratio [29] of 1.
